The record followed here is PubChem BioAssay AID2520 (Sanford-Burnham Center for Chemical Genomics, 2010).

Screen size: about 330,000 compounds; about 350 (0.11%) were called active. This is one part of a sample in which actives are shown more often than they occur. Unmarked numbers belong to inactive results.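 How the source made its calls: active means activation more than six SD over the plate average, tested at 20 µM; inactive means the rest.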

Apelin receptor (Homo sapiens), sequence (P35414 whole entry, looked up, the tested form may be a part): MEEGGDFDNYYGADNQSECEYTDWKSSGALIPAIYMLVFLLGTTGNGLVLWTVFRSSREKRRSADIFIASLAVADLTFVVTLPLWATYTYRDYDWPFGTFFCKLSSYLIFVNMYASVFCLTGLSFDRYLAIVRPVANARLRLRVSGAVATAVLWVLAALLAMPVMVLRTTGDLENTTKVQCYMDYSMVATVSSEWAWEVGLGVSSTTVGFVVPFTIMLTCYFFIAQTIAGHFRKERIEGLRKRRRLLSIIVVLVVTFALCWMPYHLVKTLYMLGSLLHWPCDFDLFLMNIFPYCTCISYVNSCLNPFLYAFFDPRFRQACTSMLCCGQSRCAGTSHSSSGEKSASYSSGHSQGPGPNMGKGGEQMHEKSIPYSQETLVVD

This test concerns the target Apelin receptor (Homo sapiens) (UniProt P35414). Nature of the test: APJ activation via beta-arrestin recruitment – CHO-K1 cells, PathHunter beta-arrestin, luminescence, primary screen (AID 2520). Particulars: at 20 µM, active compounds read high, 0% DMSO wells, 100% apelin. The gist of the method: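 system = engineered CHO-K1 APJ arrestin reporter cells | input = 1000 cells per well | timing = overnight seeding, 90 min compound at 25 °C, 1 h detection | measured by = enzyme-fragment complementation luminescence | read-out = beta-arrestin recruitment to APJ as agonist activity, luminescent signal | control set = negative DMSO alone, positive Apelin-13 at 10 nM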
As to `Cc1ccc2c(c1)NCC(C(=O)NC1CCC(C)CC1)O2` (configuration not stated), the activation was -1.38%. Turning to `CCc1ccc(N2CC(C(=O)NC3=NCCS3)CC2=O)cc1` (configuration not stated), the activation was 10.1%. As for `Cc1ccc(NS(=O)(=O)c2c(C)[nH]c(C)c2C(=O)N2CCCCC2)c(C)c1`, the figure is -0.00146%; as for `Cc1ccc(NS(=O)(=O)c2ccc(-c3ccc(=O)[nH]n3)o2)c(C)c1`, 2.4%; as for `Cc1cc(C(=O)OCC(=O)N2C(C)CCCC2C)c2ccccc2n1` (configuration not stated), -2.15%.

Regarding `NC(=O)CN1CCCC1c1ccc2c(c1)OCCO2` (configuration not stated), the activation was 0.777%.

For `CCOC(=O)CSc1nnc(NC(=O)C2CC(=O)N(c3ccc(F)cc3)C2)s1` (configuration not stated), the activation is -4.52%. As for `CSCCC(C(=O)NC1=NCCS1)N1C(=O)c2ccccc2C1=O` (configuration not stated), the figure is 0.0635%; as for `COc1ccc(N2CCN(C(=O)c3ccccc3NC(=O)C3=C(C)OCCS3)CC2)cc1`, -4.76%. As for `Cc1ccc(-n2nc(N)c3c(=O)oc(N(C)C)nc32)cc1`, the figure is -1.59%; as for `COc1cc(NC(=O)COC(=O)c2cc(S(=O)(=O)N3CCOCC3)ccc2F)cc(OC)c1`, -0.441%; as for `Nc1nc(-c2sc3nc4c(cc3c2N)CCCC4)nc(N2CCOCC2)n1`, 12.3% (active). Consider `COc1ccccc1CNC(=O)CN1CCC(n2cnc3cc(F)ccc32)CC1`, for which the activation was -0.106%. To `COc1ccc2c(c1)N(C)/C(=C1/SC(=S)N(NC(C)=O)C1=O)S2` belongs -1.51%; to `COCCn1nnnc1CN1CCC(NC(=O)Nc2cccc(OC)c2)CC1`, -0.645%; to `Cc1ccnc(SCCn2c(N(C)Cc3ccccc3)nc3c2c(=O)n(C)c(=O)n3C)n1`, -0.694%. In the case of `CC(C)(C)n1nnc(CCc2nnn(C(C)(C)C)n2)n1`, the activation was -4.6%.

Turning to `Cc1ccccc1/[N+]([O-])=C/c1ccncc1`, the activation is 1.01%. To `CN1CCN(c2ncc3c(n2)CC(c2ccccc2F)CC3=O)CC1` (configuration not stated) belongs -2.83%; to `CC[C@@]1(C(=O)OC)N[C@H](CN(C)C(C)=O)[C@@H]2C(=O)N(C)C(=O)[C@@H]21`, -1.38%; to `CCN1CCN(C(=O)CCN2C(=O)c3ccccc3C2=O)CC1`, -1.85%.

For the compound `CCCCC(=O)Nc1cc(C)c2c(=O)oc3ccccc3c2n1`, the activation is 7.83%. To `Cc1c(CCC(=O)O)c(=O)oc2cc3occ(-c4ccccc4)c3cc12` belongs -2.13%; to `CCCCCCc1cc2cc(-c3nnc(-c4ccccc4)o3)c(=O)oc2cc1O`, 30.8% (active); to `CCn1c(SCC(=O)NC2CC2)nnc1-c1ccncc1`, -8.09%. As for `O=C1NC(=Nc2ccc(Cl)cc2)SC1Cc1cccc(Cl)c1Cl` (configuration not stated), the figure is -3.58%. Turning to `COc1cc2c(cc1OC)C(=O)NCC(C)(C)O2`, the activation was -0.328%. To `CC1=NN(C(=O)CCc2ccccc2O)C(O)(C(F)(F)F)C1` (configuration not stated) belongs -2.46%. As for `Cc1cccc(NC(=O)c2sc3nc(N4CCOCC4)c4c(c3c2N)CCCC4)c1`, the figure is -11.8%. In the case of `O=C1CCC(=O)N1c1ccc(NCCc2ccccc2F)c([N+](=O)[O-])c1`, the activation is -3.51%. As for `O=C(Nc1ccc(Cl)cc1)c1cc2nc(C3CC3)cc(C(F)(F)F)n2n1`, the figure is -4.3%. As for `Cc1ccsc1C(=O)OCC(=O)Nc1cccc(F)c1`, the figure is -4.87%.
